# In the library only some 1.9% were active in any assay of this set; here they are far more common.
# sPLA2-III inh – Blocks human group III sPLA2 activity; Q9NZ20; QFRET BODIPY PC-A2 liposome hydrolysis, fluorescence; inhibition, % at 12.2 µM; 0.56% of 370,000 active;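 active = inhibition above mean plus 3 SD of compounds lying within the high and low control bounds, cut at about 19% in these data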;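 note: 0% = median of test compound wells and 100% = no enzyme DMSO wells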
# Target sequence (Q9NZ20 whole entry, looked up): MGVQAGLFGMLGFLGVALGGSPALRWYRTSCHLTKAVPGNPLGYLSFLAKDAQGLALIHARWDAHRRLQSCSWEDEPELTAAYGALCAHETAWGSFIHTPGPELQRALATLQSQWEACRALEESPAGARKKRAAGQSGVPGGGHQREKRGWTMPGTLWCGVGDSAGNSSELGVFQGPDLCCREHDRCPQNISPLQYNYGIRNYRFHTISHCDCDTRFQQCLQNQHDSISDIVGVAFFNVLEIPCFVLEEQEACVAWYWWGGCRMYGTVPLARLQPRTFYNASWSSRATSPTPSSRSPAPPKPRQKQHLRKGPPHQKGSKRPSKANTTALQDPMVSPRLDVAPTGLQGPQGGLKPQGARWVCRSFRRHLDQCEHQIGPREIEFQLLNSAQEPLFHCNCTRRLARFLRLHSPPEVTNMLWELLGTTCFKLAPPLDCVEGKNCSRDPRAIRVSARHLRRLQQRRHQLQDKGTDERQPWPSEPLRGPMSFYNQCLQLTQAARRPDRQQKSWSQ
# PLC-gamma1 inh – inhibitors of human phospholipase C gamma1 | purified PLC-gamma1, fluorogenic substrate, fluorescence | P19174 | inhibition, % at 12.2 µM | 0.84% of 370,000 active; in the data active = inhibition above about 9.5%
# procasp7 counter – activates human procaspase-7, counter-screen for procaspase-3 activators; AID 463210; activation, % at 8.5 µM; recombinant procaspase-7, Ac-DEVD-pNA absorbance 405 nm; D23A/D198A/D206A triple mutant, cannot self-cleave; scale: DMSO 0, 5 µM enzyme 100; 0.093% of 330,000 active; P55210;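 active = percent activation above the screen-wide mean plus 3 SD, cut at about 25% in these data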
#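 Replicates: singlicate. Assay system: Procaspase-7 triple mutant (PC-7 D3A). Signal: 405 nm absorbance of p-nitroaniline. Times: 1 h preincubation, 2 h reaction. Buffer or medium: Zinc-free HEPES pH 7.4 with 300 mM NaCl, 0.01% Triton X-100. Also added: DEVD-pNA substrate. Benchmarks: DMSO wells as 0%, DMSO with 5 µM added PC-7 as 100%.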
# procasp3 activ – activators of human procaspase-3. recombinant procaspase-3 D3A, Ac-DEVD-pNA absorbance 405 nm. activation, % at 8.5 µM. 0.11% of 330,000 active;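 active = activation above the mean of all tested compounds plus 3 SD, cut at about 21% in these data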;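 note: 0% = DMSO alone and 100% = DMSO wells spiked with extra 5 µM PC-3 D3A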
#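 Test system: Procaspase-3 D3A mutant; medium: Zinc-free HEPES/NaCl buffer with 0.01% Triton X-100 at pH 7.4; reagent: DEVD-pNA substrate; doses: one concentration, 8.5 µM nominal, 0.8% DMSO; times: 1 h preincubation plus 2 h reaction at 25 °C; signal: Epi-absorbance at 405 nm of released p-nitroaniline, 0 and 120 min; replicates: singlicate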
# Arr AP2 block – blocks beta-arrestin peptide binding to AP2 adaptin. inhibition, % at 10 µM. FITC-arrestin peptide / GST-AP2 beads, flow cytometry; AP2 beta2 appendage carries R879A mutation. 0.31% of 340,000 active;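 active = inhibition above a set limit, near 3 SD of compounds lacking own fluorescence, cut at about 54% in these data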;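 note: plate controls were DMSO wells for no effect and 5 µM unlabelled arrestin peptide for full effect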
#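 System: GST-AP2 R879A glutathione beads | Also added: FITC-arrestin peptide, 50 nM | Times: 12 min plus 1 h, RT | Signal: Bead flow cytometry, FITC channel | Buffer or medium: PBS with 0.05% Tween 20 and 0.1% BSA | Read-out basis: Percent drop in bead-associated FITC signal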
# PLC-beta3 inh – PLC-beta3 (human) inhibition, primary screen; Q01970; AID 720704; Purified PLC-beta3, fluorogenic substrate, fluorescence; 0.18% of 370,000 active; inhibition, % at 12.2 µM; in the data active = inhibition above about 11%;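 note: 0% = median of compound wells on plate and 100% = full blocker control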
# hGIII sPLA2 conf – human GIII-sPLA2 inhibition, confirmation. shares compounds with sPLA2-III inh. recombinant hGIII-sPLA2, BODIPY PC-A2 QFRET fluorescence. inhibition, % at 12.2 µM. 34% of 2,000 active. AID 743280;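 active = mean inhibition across triplicates above the hit cutoff set in the earlier primary screen, cut at about 19% in these data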;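 note: 0% = enzyme with DMSO and 100% = DMSO wells lacking enzyme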
# BODIPY interf – optically interferes with 535nm fluorescence in sPLA2 counter-screen; shares compounds with sPLA2-III inh; 8.5% of 2,000 active; BODIPY FL product fluorescence interference, QFRET; inhibition, % at 12.2 µM; AID 743282;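 active = average inhibition above the solvent-only control mean plus 3 SD, cut at about 6% in these data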;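 note: 0% = DMSO with substrate plus product and 100% = DMSO with substrate alone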
# BODIPY interf DR – interferes with 535nm fluorescence in dose response counter-screen; 240 tested, under 10 active; IC50, µM; shares compounds with sPLA2-III inh; BODIPY FL product fluorescence interference, cell-free;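 active = IC50 at or below 10 µM; inactive = IC50 above 10 µM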
# Numbers without * were called inactive; i = inactive; . = no result given.
SMILES,sPLA2-III inh,PLC-gamma1 inh,procasp7 counter,procasp3 activ,Arr AP2 block,PLC-beta3 inh,hGIII sPLA2 conf,BODIPY interf,others
O=c1cc(-c2ccccc2)[nH]n1-c1nc2ccccc2[nH]1,19*,-316,0,-15,1,-387,14,-1,
Cc1ccc(Oc2ccc(C(=O)NC3CCSC3=O)cn2)cc1 (stereo not given),-1,3,2,-1,-1,3,.,.,
CC(C)NC(=S)N/N=C/c1ccc2c(c1)OCCO2,19*,-7,5,-6,6,-7,18,-5,
C=CCn1c(O)c(N=NC(=S)Nc2ccccc2F)c2cc(S(=O)(=O)N3CCOCC3)ccc21,21*,4,3,12,50,-5,26*,-11,
Cc1ccc(C(=O)C2CCN(CC(=O)NCc3cccs3)CC2)cc1,-6,-4,.,.,.,-3,.,.,
Cc1cccc(NC(=O)C2CCN(c3ncccn3)CC2)c1C,2,-5,.,.,.,-5,.,.,
CCCCNC(=O)c1nn2c(C(F)(F)F)cc(-c3ccccc3)nc2c1Br,14,-7,.,.,33,-8,.,.,
N#Cc1c2c(c[nH]c1=O)CCN2Cc1ccccc1,20*,-9,-1,-4,-8,-14,3,-10,
O=C(OCc1ccccc1)N1CCC2CC1c1ccc(N3CCNCC3)cc12 (stereo not given),31*,0,.,.,.,-4,-4,-35,
COc1cc(/C=N/NC(=O)C(=O)/C=C2\NC3(CCCC3)Cc3ccccc32)ccc1O,-6,-1,-13,-7,4,1,.,.,
CCCCOc1cccc(C(=O)NCCc2ccccc2-c2ccccc2CCC(=O)NCc2ccccc2)c1,8,0,.,.,.,1,.,.,
O=C(CCc1ccccc1)N[C@H]1[C@H](OC(=O)c2ccco2)CCC[C@@]12C(=O)N(Cc1ccccc1)c1ccccc12,-7,2,.,.,.,2,.,.,
Cc1cccc(/C=N/Nc2ccc3ccccc3n2)c1,23*,-7,4,1,-4,-19,-20,-6,
O=C(COC(=O)c1ccc2c(c1)OCO2)NCc1ccc2c(c1)OCO2,-6,5,0,11,-6,-2,.,.,
O=C(NC(=S)NCCN1CCOCC1)c1ccc(Cl)cc1Cl,21*,2,-5,-9,30,4,12,-7,
O=C(c1cccc(C(F)(F)F)c1)N1CC[C@H]2[C@H](CCCN2Cc2ccccc2)C1,-1,-2,.,.,.,3,.,.,
COc1ccccc1NC(=S)NNC(=O)c1nn(C)c(C)c1Cl,34*,-2,-7,-3,11,-2,46*,1,BODIPY interf DR=>122
Cc1ccc(NC(=O)CSc2ccccc2)cc1S(=O)(=O)N1CCCCC1,-29,3,5,7,37,-1,.,.,
COc1ccc(-c2c(C(=O)c3ccccc3)[nH]c(N)c2C(=O)c2ccc(Br)cc2)cc1OC,26*,-5,.,.,.,-19,20*,-2,
CCCCCN(C(=O)CCc1cn(CCCCC)c2ccccc12)c1ccc(Oc2cccnc2)cc1,-11,-4,.,.,.,0,.,.,
COc1ccc(S[C@]2(C(=O)N3CCN(C(C)=O)CC3)CC(=O)N(C(=O)/C=C/c3ccccc3)[C@@H]2c2ccc(OC)cc2)cc1,6,0,.,.,.,-2,.,.,
COC(=O)[C@]12C[C@H](CC(=O)NCC3CCCCC3)C(=O)N(Cc3ccco3)C1=C[C@H](C(C)(C)C)O[C@@H]2C,-7,-1,.,.,.,2,.,.,
COc1ccc(/C=C/C(=O)NC(=S)NNC(=O)Cc2cccs2)cc1OC,14,-60,-8,6,24,-67,.,.,
C/C(=N\NC(=S)NCC(C)(C)C)c1cc(F)cc(F)c1O,33*,-28,7,3,-3,-35,43*,0,BODIPY interf DR=>122
Cc1cc(C)nc(SCc2cn3cc(Cl)ccc3n2)n1,21*,-3,-1,-2,32,-6,3,-9,
SMILES,sPLA2-III inh,PLC-gamma1 inh,procasp7 counter,procasp3 activ,Arr AP2 block,PLC-beta3 inh,hGIII sPLA2 conf,BODIPY interf,others
CCS(=O)(=O)N1Cc2cc(C(=O)N(C)C)nc(-c3cccc(-c4ccc(F)cc4)c3)c2[C@H]1CCO,4,4,.,.,.,-1,.,.,
COc1ncnc2c1ncn2CCCN1CCN(c2ncccn2)CC1,1,-2,.,.,.,-1,.,.,
COc1ccc(-c2cc(C3CCN(Cc4ccc([N+](=O)[O-])cc4)CC3)[nH]n2)cc1,-7,-2,8,-5,7,-4,.,.,
O=C(NC1CC2CCCC(C1)N2C(=S)Nc1ccccc1Cl)C1CC1 (stereo not given),4,2,0,3,0,-1,.,.,
COc1ccc(Cn2ccc3ccc(-c4ccc5ccn(Cc6ccccc6F)c5c4)cc32)cc1,20*,-91,.,.,.,-124,13,5,
CCOCCCNC(=O)CN1C(=O)c2ccccc2Sc2ncccc21,-1,0,7,5,6,-1,.,.,
S=c1[nH]nc(-c2ccc(Cl)cc2Cl)n1Cc1ccccc1,20*,-2,-27,-7,7,-2,28*,0,BODIPY interf DR=>122
C=CCn1c(O)c(N=NC(=S)Nc2ccccc2F)c2ccccc21,20*,5,-7,5,16,3,32*,13*,
O=C(N[C@H](CO)Cc1ccccc1)[C@H]1O[C@@H](n2ccc(=O)[nH]c2=O)[C@H](O)[C@@H]1O,5,0,.,.,.,2,.,.,
c1ccc(C2(CN3CCNC[C@H]3Cc3cccc4ccccc34)CC2)cc1,23*,0,-1,4,0,-1,6,-40,
CCOc1cc(S(=O)(=O)NC2CC(C)(C)NC(C)(C)C2)ccc1Cl,-5,4,2,5,6,-1,.,.,
c1ccc(CSc2ccc(-c3ccc4c(c3)OCO4)nn2)cc1,23*,1,4,5,8,-3,1,-7,
COc1ccccc1NC(=O)OCCCN1CCC2(CCC(C)CC2)C1=O (stereo not given),-2,-3,.,.,.,-1,.,.,
CCOC(=O)CNC(=O)N(C)[C@H]1C[C@H]2c3[nH]c4c(-c5cccc(C)c5)cccc4c3CCN2C(=O)[C@H]1[C@H](C)O,-10,-411,.,.,.,i,.,.,
CC1CCCN(S(=O)(=O)c2ccc(C(=O)Nc3nnc(C4CC4)o3)cc2)C1 (stereo not given),-6,-2,-2,9,1,-7,.,.,
O=C(/C=C/c1ccc(F)cc1)Nc1cc(S(=O)(=O)N2CCOCC2)ccc1N1CCOCC1,13,-1,.,.,.,-3,.,.,
CCC(=O)Nc1ccc(C(=O)NNC(=O)CCCCC(=O)NNC(=O)c2ccc(NC(=O)CC)cc2)cc1,22*,-1,.,.,.,-2,2,-10,
CC1=C(C(=O)N(C)C)CC(CC(=O)NC2CCCCC2)C(=O)N1CCCN1CCCC1=O (stereo not given),21*,-2,.,.,.,4,0,-8,
